Structures are written as SMILES.

The first series deals with Protein kinase C alpha type (Homo sapiens, UniProt P17252). In words: Displacement of [3H]PDBu from human recombinant PKCalpha expressed in Escherichia coli […] (DE3).
Conditions: not given
Put shortly: (§1)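 Competition binding: displacement of bound [20-3H]phorbol 12,13-dibutyrate from recombinant PKC alpha or RasGRP3 measured in the presence of phosphatidylserine. IC50 obtained by fitting data points to the theoretical competition curve; Ki calculated from the corresponding IC50.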
(In general: Loss of bound radioactivity is the signal in a displacement assay; it reports binding, not function.)
By Ki is commonly meant the dissociation constant of the complex between target and ligand, obtained from inhibition or displacement. As to `COc1ccc(C(=O)OCC2(CO)C/C(=C/c3cccnc3)C(=O)O2)cc1` (stereo not given), the Ki came out at 21200 nM.
Take `CCCC(CCC)C(=O)OCC1(CO)C/C(=C/c2cccnc2)C(=O)O1` (stereo not given): the Ki was determined as 3270 nM.
Turning to `CN(C)c1ccc(C(=O)OCC2(CO)C/C(=C\c3cnc4ccccc4c3)C(=O)O2)cc1` (stereo not given), the Ki worked out at 755 nM.
In the case of `CCCC(CCC)C(=O)OCC1(CO)C/C(=C\c2cnc3ccccc3c2)C(=O)O1` (stereo not given), the Ki was determined as 13.8 nM.
For the molecule `CCCC(CCC)C(=O)OCC1(CO)C/C(=C/c2ccncc2)C(=O)O1` (stereo not given), the Ki was found to be 870 nM.
As to `CN(C)c1ccc(C(=O)OCC2(CO)C/C(=C\c3ccncc3)C(=O)O2)cc1` (stereo not given), the Ki worked out at 1110 nM.
Regarding `COc1ccc(C(=O)OCC2(CO)C/C(=C/c3ccncc3)C(=O)O2)cc1` (stereo not given), the Ki turned out to be 25400 nM.
As to `COc1ccc(C(=O)OCC2(CO)C/C(=C\c3ccccn3)C(=O)O2)cc1` (stereo not given), the Ki was determined as 1130 nM.
On to `COc1ccc(C(=O)OCC2(CO)C/C(=C\c3ccc4ccccc4n3)C(=O)O2)cc1` (stereo not given), for which the Ki is 132 nM.
Take `COc1ccc(C(=O)OCC2(CO)C/C(=C\c3cccnc3)C(=O)O2)cc1` (stereo not given): the Ki came out at 810 nM.
Still for that read-out and setting: the figure for `COc1ccc(C(=O)OCC2(CO)C/C(=C/c3cnc4ccccc4c3)C(=O)O2)cc1` (stereo not given) is 5100 nM.
`CC(C)CC(CC(=O)OCC1(CO)C/C(=C\c2cn(C)c3ccccc23)C(=O)O1)CC(C)C` (stereo not given): the Ki was found to be 14.8 nM.
As for `CC(C)CC(CC(=O)OCC1(CO)C/C(=C\c2ccccn2)C(=O)O1)CC(C)C` (stereo not given), the Ki came to 4.6 nM.
On the same count and under the same terms, with `COc1ccc(C(=O)OCC2(CO)C/C(=C\c3ccncc3)C(=O)O2)cc1` (stereo not given) the figure was 1450 nM; with `CN(C)c1ccc(C(=O)OCC2(CO)C/C(=C/c3cnc4ccccc4c3)C(=O)O2)cc1` (stereo not given), 4880 nM; with `COc1ccc(C(=O)OCC2(CO)C/C(=C\c3cnc4ccccc4c3)C(=O)O2)cc1` (stereo not given), 144 nM.
With `CCCC(CCC)C(=O)OCC1(CO)C/C(=C/c2ccc3ccccc3n2)C(=O)O1` (stereo not given), the Ki was found to be 78.8 nM.
For the molecule `CCCC(CCC)C(=O)OCC1(CO)C/C(=C\c2cn(C)c3ccccc23)C(=O)O1` (stereo not given), the inhibition constant (Ki) came to 29.7 nM.

Tested on in the next series: not listed separately
In words: Lipophilicity, SlogP of the compound. Format: physicochemical. As to conditions: octanol/water.
What is called logP is a log measure of how a compound divides between an organic and an aqueous phase. In the case of `COc1ccc(C(=O)OCC2(CO)C/C(=C/c3cccnc3)C(=O)O2)cc1` (stereo not given), the logP is 2.01.
`CCCC(CCC)C(=O)OCC1(CO)C/C(=C/c2cccnc2)C(=O)O1` (stereo not given) returned a logP of 2.9.
On to `CN(C)c1ccc(C(=O)OCC2(CO)C/C(=C\c3cnc4ccccc4c3)C(=O)O2)cc1` (stereo not given), for which the logP is 3.22.
Consider `CCCC(CCC)C(=O)OCC1(CO)C/C(=C\c2cnc3ccccc3c2)C(=O)O1` (stereo not given), for which the logP worked out at 4.06.
On to `CCCC(CCC)C(=O)OCC1(CO)C/C(=C/c2ccncc2)C(=O)O1` (stereo not given), for which the logP amounted to 2.9.
Still for that read-out and setting: the figure for `CN(C)c1ccc(C(=O)OCC2(CO)C/C(=C\c3ccncc3)C(=O)O2)cc1` (stereo not given) is 2.07; for `COc1ccc(C(=O)OCC2(CO)C/C(=C/c3ccncc3)C(=O)O2)cc1` (stereo not given) it is 2.01; for `COc1ccc(C(=O)OCC2(CO)C/C(=C\c3ccccn3)C(=O)O2)cc1` (stereo not given) it is 2.01.
In the case of `COc1ccc(C(=O)OCC2(CO)C/C(=C\c3ccc4ccccc4n3)C(=O)O2)cc1` (stereo not given), the logP turned out to be 3.16.
In the case of `COc1ccc(C(=O)OCC2(CO)C/C(=C\c3cccnc3)C(=O)O2)cc1` (stereo not given), the logP was 2.01.
For the molecule `COc1ccc(C(=O)OCC2(CO)C/C(=C/c3cnc4ccccc4c3)C(=O)O2)cc1` (stereo not given), the logP was found to be 3.16.
The molecule `CC(C)CC(CC(=O)OCC1(CO)C/C(=C\c2cn(C)c3ccccc23)C(=O)O1)CC(C)C` (stereo not given) registered a logP of 5.24.
Regarding `CC(C)CC(CC(=O)OCC1(CO)C/C(=C\c2ccccn2)C(=O)O1)CC(C)C` (stereo not given), the logP was 3.78.
Still for that read-out and setting: the figure for `COc1ccc(C(=O)OCC2(CO)C/C(=C\c3ccncc3)C(=O)O2)cc1` (stereo not given) is 2.01.
`CN(C)c1ccc(C(=O)OCC2(CO)C/C(=C/c3cnc4ccccc4c3)C(=O)O2)cc1` (stereo not given): the logP is 3.22.
`COc1ccc(C(=O)OCC2(CO)C/C(=C\c3cnc4ccccc4c3)C(=O)O2)cc1` (stereo not given): the logP amounted to 3.16.
On the same count and under the same terms, the figure for `CCCC(CCC)C(=O)OCC1(CO)C/C(=C/c2ccc3ccccc3n2)C(=O)O1` (stereo not given) is 4.06.
Molecule `CCCC(CCC)C(=O)OCC1(CO)C/C(=C\c2cn(C)c3ccccc23)C(=O)O1` (stereo not given) displayed a logP of 4.36.

Tested on in the next series: not listed separately
In words: Ratio of Ki for human recombinant PKCalpha to RasGRP3.
Conditions: not given
In short, it runs like this:
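Ki values for PKC alpha and RasGRP3 each come from [20-3H]PDBu displacement from the recombinant protein in the presence of phosphatidylserine, with IC50 fitted to the theoretical competition curve and converted to Ki. The ratio is Ki(PKC alpha)/Ki(RasGRP3).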
For the molecule `COc1ccc(C(=O)OCC2(CO)C/C(=C/c3cccnc3)C(=O)O2)cc1` (stereo not given), the Ratio Ki is 4.
For the molecule `CCCC(CCC)C(=O)OCC1(CO)C/C(=C/c2cccnc2)C(=O)O1` (stereo not given), the Ratio Ki came to 5.
Same read-out and setting: the figure for `CN(C)c1ccc(C(=O)OCC2(CO)C/C(=C\c3cnc4ccccc4c3)C(=O)O2)cc1` (stereo not given) is 6; for `CCCC(CCC)C(=O)OCC1(CO)C/C(=C\c2cnc3ccccc3c2)C(=O)O1` (stereo not given) it is 27; for `CCCC(CCC)C(=O)OCC1(CO)C/C(=C/c2ccncc2)C(=O)O1` (stereo not given) it is 20.
Still for that read-out and setting: the figure for `CN(C)c1ccc(C(=O)OCC2(CO)C/C(=C\c3ccncc3)C(=O)O2)cc1` (stereo not given) is 19; for `COc1ccc(C(=O)OCC2(CO)C/C(=C/c3ccncc3)C(=O)O2)cc1` (stereo not given) it is 7; for `COc1ccc(C(=O)OCC2(CO)C/C(=C\c3ccccn3)C(=O)O2)cc1` (stereo not given) it is 32.
`COc1ccc(C(=O)OCC2(CO)C/C(=C\c3ccc4ccccc4n3)C(=O)O2)cc1` (stereo not given): the Ratio Ki came to 16.
As for `COc1ccc(C(=O)OCC2(CO)C/C(=C\c3cccnc3)C(=O)O2)cc1` (stereo not given), the Ratio Ki was 10.
`COc1ccc(C(=O)OCC2(CO)C/C(=C/c3cnc4ccccc4c3)C(=O)O2)cc1` (stereo not given): the Ratio Ki was determined as 6.
For `COc1ccc(C(=O)OCC2(CO)C/C(=C\c3ccncc3)C(=O)O2)cc1` (stereo not given), the Ratio Ki amounted to 27.
Still for that read-out and setting: with `CN(C)c1ccc(C(=O)OCC2(CO)C/C(=C/c3cnc4ccccc4c3)C(=O)O2)cc1` (stereo not given) the figure was 3; with `COc1ccc(C(=O)OCC2(CO)C/C(=C\c3cnc4ccccc4c3)C(=O)O2)cc1` (stereo not given), 8.
For `CCCC(CCC)C(=O)OCC1(CO)C/C(=C/c2ccc3ccccc3n2)C(=O)O1` (stereo not given), the Ratio Ki stood at 17.
Take `CCCC(CCC)C(=O)OCC1(CO)C/C(=C\c2cn(C)c3ccccc23)C(=O)O1` (stereo not given): the Ratio Ki stood at 165.

A further series addresses T1, Ras guanyl-releasing protein 3 (Homo sapiens, UniProt Q8IV61).
T1 sequence (Q8IV61 whole entry): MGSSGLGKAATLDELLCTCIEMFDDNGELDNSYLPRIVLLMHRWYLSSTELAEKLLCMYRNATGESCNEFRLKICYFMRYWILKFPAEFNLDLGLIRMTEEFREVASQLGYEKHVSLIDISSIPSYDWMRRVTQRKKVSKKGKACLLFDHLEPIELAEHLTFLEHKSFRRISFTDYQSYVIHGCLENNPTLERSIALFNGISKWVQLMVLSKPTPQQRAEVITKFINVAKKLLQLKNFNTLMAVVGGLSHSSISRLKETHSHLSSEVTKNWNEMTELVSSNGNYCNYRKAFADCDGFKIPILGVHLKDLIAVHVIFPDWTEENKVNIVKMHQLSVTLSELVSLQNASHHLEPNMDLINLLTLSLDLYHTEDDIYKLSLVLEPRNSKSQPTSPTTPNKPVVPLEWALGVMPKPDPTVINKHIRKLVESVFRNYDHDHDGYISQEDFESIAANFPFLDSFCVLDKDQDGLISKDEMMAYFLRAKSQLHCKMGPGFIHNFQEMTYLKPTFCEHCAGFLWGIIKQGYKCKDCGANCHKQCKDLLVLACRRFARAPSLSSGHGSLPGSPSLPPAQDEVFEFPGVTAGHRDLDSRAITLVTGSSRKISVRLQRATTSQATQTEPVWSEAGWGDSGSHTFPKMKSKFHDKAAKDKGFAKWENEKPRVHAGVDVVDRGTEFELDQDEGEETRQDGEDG
In words: Displacement of [3H]PDBu from RasGRP3 expressed in cells. It is filed as cell-based.
Conditions: not given
Put shortly: as §1
For the molecule `COc1ccc(C(=O)OCC2(CO)C/C(=C/c3cccnc3)C(=O)O2)cc1` (stereo not given), the Ki was 5500 nM.
`CCCC(CCC)C(=O)OCC1(CO)C/C(=C/c2cccnc2)C(=O)O1` (stereo not given) showed a Ki of 670 nM.
The molecule `CN(C)c1ccc(C(=O)OCC2(CO)C/C(=C\c3cnc4ccccc4c3)C(=O)O2)cc1` (stereo not given) yielded a Ki of 137 nM.
Same read-out and setting: the figure for `CCCC(CCC)C(=O)OCC1(CO)C/C(=C\c2cnc3ccccc3c2)C(=O)O1` (stereo not given) is 0.52 nM; for `CCCC(CCC)C(=O)OCC1(CO)C/C(=C/c2ccncc2)C(=O)O1` (stereo not given) it is 44 nM.
`CN(C)c1ccc(C(=O)OCC2(CO)C/C(=C\c3ccncc3)C(=O)O2)cc1` (stereo not given) displayed a Ki of 54 nM.
Consider `COc1ccc(C(=O)OCC2(CO)C/C(=C/c3ccncc3)C(=O)O2)cc1` (stereo not given), for which the Ki amounted to 3660 nM.
The molecule `COc1ccc(C(=O)OCC2(CO)C/C(=C\c3ccccn3)C(=O)O2)cc1` (stereo not given) had a Ki of 35.8 nM.
`COc1ccc(C(=O)OCC2(CO)C/C(=C\c3ccc4ccccc4n3)C(=O)O2)cc1` (stereo not given) yielded a Ki of 8.2 nM.
`COc1ccc(C(=O)OCC2(CO)C/C(=C\c3cccnc3)C(=O)O2)cc1` (stereo not given) came in with a Ki of 81 nM.
With `COc1ccc(C(=O)OCC2(CO)C/C(=C/c3cnc4ccccc4c3)C(=O)O2)cc1` (stereo not given), the Ki stood at 907 nM.
The molecule `CC(C)CC(CC(=O)OCC1(CO)C/C(=C\c2cn(C)c3ccccc23)C(=O)O1)CC(C)C` (stereo not given) yielded a Ki of 0.7 nM.
On the same count and under the same terms, with `CC(C)CC(CC(=O)OCC1(CO)C/C(=C\c2ccccn2)C(=O)O1)CC(C)C` (stereo not given) the figure was 0.2 nM; with `COc1ccc(C(=O)OCC2(CO)C/C(=C\c3ccncc3)C(=O)O2)cc1` (stereo not given), 54.2 nM.
Same read-out and setting: with `CN(C)c1ccc(C(=O)OCC2(CO)C/C(=C/c3cnc4ccccc4c3)C(=O)O2)cc1` (stereo not given) the figure was 1410 nM; with `COc1ccc(C(=O)OCC2(CO)C/C(=C\c3cnc4ccccc4c3)C(=O)O2)cc1` (stereo not given), 17.4 nM; with `CCCC(CCC)C(=O)OCC1(CO)C/C(=C/c2ccc3ccccc3n2)C(=O)O1` (stereo not given), 4.6 nM.
For the molecule `CCCC(CCC)C(=O)OCC1(CO)C/C(=C\c2cn(C)c3ccccc23)C(=O)O1` (stereo not given), the Ki was determined as 0.18 nM.

Values taken from ChEMBL document CHEMBL1140034, “Conformationally constrained analogues of diacylglycerol. 30. An investigation of diacylglycerol-lactones containing heteroaryl groups reveals compounds with high selectivity for Ras guanyl nucleotide-releasing proteins” (J Med Chem, 2008).
